{"source": "paper PMC5732839", "about": "(Cancer research, 2017)", "key": {"[1]": {"system": "Src myristoylation", "experiment": "Src myristoylation by Click chemistry in PC-3 cells", "type": "cell-based", "settings": "endogenous Src kinase, myristic acid-azide 60 µM"}, "[2]": {"system": "PC-3 cells", "experiment": "Cell proliferation", "type": "cell-based", "settings": "PC-3, B13 for 5 d", "how_it_was_run": "(§1)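 Cells seeded at 3000–5000/well, exposed to a range of test-compound concentrations for 5 d. Medium swapped for 100 µL phenol-red-free medium, 10 µL of 12 mM MTT stock added, 37 °C 4 h; stopped with 100 µL 10% SDS in 0.01 M HCl, further 4 h at 37 °C; absorbance at 570 nm. Mean ± SEM of n=6 wells, two-sided Student's t test.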"}, "[3]": {"system": "22Rv1 cells", "experiment": "Transwell invasion assay", "type": "cell-based", "settings": "22Rv1, 15 µM B13", "how_it_was_run": "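22Rv1 cells at about 80% confluence were serum-starved for 24 h, then seeded in Transwell inserts. The top well held medium with 15 µM test compound or DMSO, and the receiver well held 10% FBS. After 48 h, cells were fixed with 3.7% formaldehyde (2 min) then methanol (20 min). Staining was 0.1% crystal violet for 15 min in the dark at room temperature. Non-migrated cells were swabbed off, and migrated cells were imaged and counted.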"}, "[4]": {"system": "acid ceramidase", "settings": "cited from earlier work"}, "[5]": {"molecular_target": "T1, NMT1 (Homo sapiens, UniProt P30419)", "T1 sequence (P30419 109-496)": "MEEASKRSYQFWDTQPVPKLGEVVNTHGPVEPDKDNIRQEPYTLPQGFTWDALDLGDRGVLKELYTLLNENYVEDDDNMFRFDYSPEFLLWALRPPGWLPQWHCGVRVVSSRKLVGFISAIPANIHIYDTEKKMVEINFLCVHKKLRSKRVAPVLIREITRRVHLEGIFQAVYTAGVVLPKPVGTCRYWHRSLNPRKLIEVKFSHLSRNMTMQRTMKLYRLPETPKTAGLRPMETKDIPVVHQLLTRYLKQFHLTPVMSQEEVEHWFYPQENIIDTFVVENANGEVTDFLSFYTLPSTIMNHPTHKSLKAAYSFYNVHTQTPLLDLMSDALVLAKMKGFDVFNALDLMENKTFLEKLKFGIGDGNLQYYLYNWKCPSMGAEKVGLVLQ", "experiment": "Fluorescence-based NMT1 enzymatic activity assay", "type": "biochemical"}, "[6]": {"system": "PNT2 cells", "experiment": "Cell cycle analysis by flow cytometry", "type": "cell-based"}, "[7]": {"experiment": "Toxicity in host mice carrying PC-3 xenografts", "type": "in vivo, SCID mice"}, "[8]": {"system": "pSrc(Y416), pFAK, pAkt", "experiment": "Immunoblotting of Src signaling in PC-3 total lysates", "type": "cell-based", "settings": "PC-3 cells"}, "[9]": {"system": "LNCaP, 22Rv1, PC-3, and DU145 cells", "experiment": "Cell cycle analysis by flow cytometry", "type": "cell-based", "settings": "tested prostate cancer cells, B13 for 3 d", "how_it_was_run": "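Cells were grown in ATCC-recommended medium, and after attachment the medium with or without 15 or 30 µM test compound was renewed every 24 h for 3 days. 1 × 10^6 cells were PBS-washed and fixed in 70% ethanol for 1 h at 4 °C. They were stained with propidium iodide/RNase for 30 min in the dark at room temperature. Flow cytometry used 488 nm excitation and 585 nm emission, and G0/G1, S and G2/M percentages were compared with control.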"}, "[10]": {"system": "293T cells", "experiment": "Cell proliferation", "type": "cell-based"}, "[11]": {"system": "DU145 cells", "experiment": "Immunoblotting of cell cycle proteins", "type": "cell-based", "how_it_was_run": "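DU145 cells were treated with or without different concentrations of test compound. Lysates were immunoblotted for CDK2, CDK6, cyclin D1, p27 and tubulin.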"}, "[12]": {"system": "PC-3 cells", "experiment": "Wound-healing", "type": "cell-based", "settings": "PC-3, 15 µM B13", "how_it_was_run": "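PC-3 cells (8×10^5 per well) were grown 24 h to 95% confluence, then scratched with a 1 mL pipette tip. Wells were washed to remove floating cells and refed with fresh medium containing 15 µM test compound. The wound space was imaged daily.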"}, "[13]": {"system": "PC-3 xenograft tumors", "experiment": "PC-3 xenograft tumor growth", "type": "in vivo, SCID mice", "settings": "75 mg/kg i.v. twice a week for 6 weeks"}, "[14]": {"system": "LNCaP cells", "experiment": "Cell proliferation", "type": "cell-based", "settings": "B13 for 5 d", "how_it_was_run": "as §1"}, "[15]": {"system": "de novo synthesized Src kinase", "experiment": "293T cells expressing doxycycline inducible Src", "type": "cell-based", "how_it_was_run": "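293T-rtTA cells carrying lentiviral TRE/Src(Y529F) in DMEM with 10% FBS; Src induced with or without doxycycline 1 µg/mL plus 0 (DMSO), 15 or 30 µM test compound for 24 h. Lysed in TNE buffer (pH 7.4, protease/phosphatase inhibitors), needle-homogenised, spun 14,000 rpm 10 min (supernatant = cytosol); pellet extracted with 60 mM β-octylglucoside on ice 30 min, spun 14,000 rpm 20 min 4°C (total membrane). Immunoblot: […] antibody, caveolin-1/GAPDH markers.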"}, "[16]": {"system": "PNT2 normal cells", "experiment": "Cell proliferation", "type": "cell-based"}, "[17]": {"system": "PC-3 cells", "experiment": "Immunoblotting of cell cycle proteins", "type": "cell-based"}, "[18]": {"system": "DU145 cells", "experiment": "Cell proliferation", "type": "cell-based", "settings": "DU145, B13 for 5 d", "how_it_was_run": "as §1"}, "[19]": {"system": "SYF1-Src(Y529F) cells", "experiment": "Soft agar colony formation assay", "type": "cell-based, mouse"}, "[20]": {"system": "22Rv1 cells", "experiment": "Cell proliferation", "type": "cell-based", "settings": "22Rv1, B13 for 5 d", "how_it_was_run": "as §1"}, "[21]": {"system": "Src myristoylation", "experiment": "Src myristoylation by Click chemistry in SYF1+Src", "type": "cell-based, mouse", "settings": "ectopically expressed Src kinase, SYF1+Src(WT) cells, myristic acid-azide 60 µM", "how_it_was_run": "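Mouse SYF1 (Src−/−Yes−/−Fyn−/−) fibroblasts were lentivirally transduced with wild-type Src and grown in DMEM with 2% fatty-acid-free BSA. They were pretreated with test compound at 0, 1, 5, 15 or 30 µM for 2 h, then given 60 µM myristic acid-azide. M-PER lysates underwent Click labelling with 40 µM alkyne-biotin and CuSO4. Myristoyl-Src (60 kDa) was detected with streptavidin-HRP, and total Src and GAPDH by immunoblot.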"}}, "note": "Entries after “also recorded” stand apart in the source; their conditions may differ.", "data": [{"smiles": "CCCCCCCCCCCCCC(=O)N[C@H](CO)[C@H](O)c1ccc([N+](=O)[O-])cc1", "note": "[B13, N-[(1R,2R)-2-hydroxy-1-(hydroxymethyl)-2-(4-nitrophenyl)ethyl]-tetradecanamide]", "values": [{"measurement": "Src myristoylation (myristoyl-Src level)", "setting": "[1]", "value": "inhibited Src myristoylation"}, {"measurement": "Proliferation", "setting": "[2]", "value": "significantly inhibited proliferation; also recorded: significant inhibition"}, {"measurement": "Invasion", "setting": "[3]", "value": "suppressed invasion"}, {"measurement": "Inhibition of acid ceramidase", "setting": "[4]", "value": "can inhibit acid ceramidase"}, {"measurement": "IC50", "setting": "[5]", "value": 77.6, "unit": "µM"}, {"measurement": "Cell cycle", "setting": "[6]", "value": "did not affect the cell cycle"}, {"measurement": "Body weight change", "setting": "[7]; 75 mg/kg i.v. twice a week", "value": "no significant changes"}, {"measurement": "Organs' weight change", "setting": "[7]; 75 mg/kg i.v. twice a week", "value": "no significant changes"}, {"measurement": "Pathological toxicity to major organs (liver, kidney, lung; H&E)", "setting": "[7]; 75 mg/kg i.v. twice a week for 6 weeks", "value": "no observed pathological toxicity"}, {"measurement": "Src kinase tyrosine phosphorylation [pSrc(Y416)]", "setting": "[8]", "value": "inhibited Src kinase tyrosine phosphorylation"}, {"measurement": "pFAK and pAkt levels", "setting": "[8]", "value": "down-regulation of pFAK and pAkt"}, {"measurement": "Cell cycle progression", "setting": "[9]", "value": "significantly inhibited"}, {"measurement": "Proliferation", "setting": "[10]", "value": "did not affect"}, {"measurement": "Expression of CDK2, cyclin D1 and p27", "setting": "[11]", "value": "decreased expression of CDK2 and cyclin D1, increased expression of p27"}, {"measurement": "Expression of CDK6", "setting": "[11]", "value": "decreased expression of CDK6"}, {"measurement": "Migration", "setting": "[12]", "value": "suppressed"}, {"measurement": "Size and weight of PC-3 xenograft tumors", "setting": "[13]", "value": "significantly inhibited the size and weight"}, {"measurement": "Proliferation", "setting": "[14]", "value": "less sensitive"}, {"measurement": "De novo synthesized Src-induced signaling", "setting": "[15]; Dox 1 µg/ml, 15 and 30 µM B13, 24 h", "value": "suppression of de novo synthesized Src-induced signaling"}, {"measurement": "Non-phosphorylated Src kinase [non-pSrc(Y527)] at the cytoplasmic membrane", "setting": "[15]; doxycycline induced, membrane fraction", "value": "reduced"}, {"measurement": "Proliferation", "setting": "[16]", "value": "limited effect"}, {"measurement": "Expression of CDK2, cyclin D1 and p27", "setting": "[17]", "value": "decreased expression of CDK2 and cyclin D1, increased expression of p27"}, {"measurement": "Proliferation", "setting": "[18]", "value": "significantly inhibited proliferation"}, {"measurement": "Src(Y529F)-induced colony formation (transformation)", "setting": "[19]", "value": "the transformation was inhibited"}, {"measurement": "Proliferation", "setting": "[20]", "value": "significantly inhibited proliferation; also recorded: significant inhibition"}, {"measurement": "Src myristoylation (myristoyl-Src level)", "setting": "[21]", "value": "inhibited Src myristoylation"}]}, {"smiles": "CCCCCCCCCCCCCCN[C@H](CO)[C@H](O)c1ccc([N+](=O)[O-])cc1", "note": "[LCL204]", "values": [{"measurement": "Inhibition of acid ceramidase relative to B13", "setting": "[4]", "value": "higher inhibitory potential than B13"}]}]}
